# Data reported in ChEMBL document CHEMBL1155362, “Synthesis, characterization and derivatization of some novel types of mono- and bis-imidazolidineiminothiones and imidazolidineiminodithiones with antitumor, antiviral, antibacterial and antifungal activities--part I” (Eur J Med Chem, 2009).
# Active and inactive are the calls of the source. No cut-off for these calls is given here.
# What was measured:
# Staphylococcus aureus [1] = experiment: Antibacterial activity against Staphylococcus aureus NCTC 7447 at 4 mg/ml by agar disk diffusion assay; format: functional; conditions: read-out: DIZ
# Aspergillus niger [2] = experiment: Antifungal activity against Aspergillus niger IMI 31726 at 4 mg/ml by agar disk diffusion assay; format: functional; conditions: read-out: DIZ
# Salmonella typhi [3] = experiment: Antibacterial activity against Salmonella typhi NCIMB 9331 at 4 mg/ml by agar disk diffusion assay; format: functional, Salmonella enterica subsp. enterica serovar Typhi; conditions: Salmonella enterica, read-out: DIZ
# Bacillus subtilis [4] = experiment: Antibacterial activity against Bacillus subtilis NCTC 1040 at 4 mg/ml by agar disk diffusion assay; format: functional; conditions: read-out: DIZ
# Hepatovirus A [5] = experiment: Antiviral activity against Hepatitis A virus infected african green monkey Vero cells at 10^-4 dilution of 5 mg/ml by plaque formation assay; format: functional
# Summary of the method: (§1)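 Compound dilutions prepared from a 5 mg/mL DMSO stock, using the maximum non-toxic dilution for Vero cells over 3 days; 0.1 mL virus (10³) mixed with 0.1 mL compound for 1 h at room temperature; mixture inoculated onto washed Vero monolayers in 12-well plates and adsorbed at 37 °C; 2× MEM/agarose overlay applied; read-out % reduction in plaque count versus untreated virus control.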
# Candida albicans [6] = experiment: Antifungal activity against Candida albicans IMRU 3669 at 4 mg/ml by agar disk diffusion assay; format: functional; conditions: read-out: DIZ
# Coxsackievirus B4 [7] = experiment: Antiviral activity against Coxsackievirus B4 infected african green monkey Vero cells at 10^-4 dilution of 5 mg/ml by plaque formation assay; format: functional, organism-based; summary of the method: as §1
# Escherichia coli [8] = experiment: Antibacterial activity against Escherichia coli NCTC 10416 at 4 mg/ml by agar disk diffusion assay; format: functional; conditions: read-out: DIZ
# Human alphaherpesvirus 1 [9] = experiment: Antiviral activity against HSV1 infected african green monkey Vero cells at 10^-4 dilution of 5 mg/ml by plaque formation assay; format: functional; summary of the method: as §1
# Hepatovirus A [10] = experiment: Antiviral activity against HAV infected african green monkey Vero cells at 10^-2 dilution of 5 mg/ml by plaque formation assay; format: functional; summary of the method: as §1
# Staphylococcus aureus [11] = experiment: Antibacterial activity against Staphylococcus aureus NCTC 7447 at 1 mg/ml by agar disk diffusion assay; format: functional; conditions: read-out: DIZ
# Aspergillus niger [12] = experiment: Antifungal activity against Aspergillus niger IMI 31726 at 1 mg/ml by agar disk diffusion assay; format: functional; conditions: read-out: DIZ
# Bacillus subtilis [13] = experiment: Antibacterial activity against Bacillus subtilis NCTC 1040 at 1 mg/ml by agar disk diffusion assay; format: functional; conditions: read-out: DIZ
# Candida albicans [14] = experiment: Antifungal activity against Candida albicans IMRU 3669 at 1 mg/ml by agar disk diffusion assay; format: functional; conditions: read-out: DIZ
# Summary of the method: (§2)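 Fungi maintained on Czapek's Dox agar; agar well diffusion with 1 cm wells and […] of each concentration (1, 2.5, 5 mg/mL) in DMF; inhibition zone diameter measured.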
# Salmonella typhi [15] = experiment: Antibacterial activity against Salmonella typhi NCIMB 9331 at 1 mg/ml by agar disk diffusion assay; format: functional, Salmonella enterica subsp. enterica serovar Typhi; conditions: Salmonella enterica, read-out: DIZ
# Coxsackievirus B4 [16] = experiment: Antiviral activity against Coxsackievirus B4 infected african green monkey Vero cells at 10^-2 dilution of 5 mg/ml by plaque formation assay; format: functional; summary of the method: as §1
# Human alphaherpesvirus 1 [17] = experiment: Antiviral activity against HSV1 infected african green monkey Vero cells at 10^-2 dilution of 5 mg/ml by plaque formation assay; format: functional; summary of the method: as §1
# Escherichia coli [18] = experiment: Antibacterial activity against Escherichia coli NCTC 10416 at 1 mg/ml by agar disk diffusion assay; format: functional; conditions: read-out: DIZ
# Escherichia coli [19] = experiment: Antibacterial activity against Escherichia coli NCTC 10416 at 5 mg/ml by agar disk diffusion assay; format: functional; conditions: read-out: DIZ
# Salmonella typhi [20] = experiment: Antibacterial activity against Salmonella typhi NCIMB 9331 at 5 mg/ml by agar disk diffusion assay; format: functional, Salmonella enterica subsp. enterica serovar Typhi; conditions: Salmonella enterica, read-out: DIZ
# Candida albicans [21] = experiment: Antifungal activity against Candida albicans IMRU 3669 at 5 mg/ml by agar disk diffusion assay; format: functional; conditions: Candida albicans, IMRU 3669; read-out: DIZ; summary of the method: as §2
# Staphylococcus aureus [22] = experiment: Antibacterial activity against Staphylococcus aureus NCTC 7447 at 5 mg/ml by agar disk diffusion assay; format: functional; conditions: read-out: DIZ
# Bacillus subtilis [23] = experiment: Antibacterial activity against Bacillus subtilis NCTC 1040 at 5 mg/ml by agar disk diffusion assay; format: functional; conditions: read-out: DIZ
structure (smiles),measurement,setting,value
N=C1C(=S)N(c2ccc(Br)cc2)C(=O)N1c1ccc(Cl)c(C(F)(F)F)c1,zone of inhibition at 4000 µg/mL,Staphylococcus aureus [1],17.5 mm
same,zone of inhibition at 4000 µg/mL,Aspergillus niger [2],16 mm
same,zone of inhibition at 4000 µg/mL,Salmonella typhi [3],16.5 mm
same,zone of inhibition at 4000 µg/mL,Bacillus subtilis [4],16 mm
same,Activity,Hepatovirus A [5],inactive
same,zone of inhibition at 4000 µg/mL,Candida albicans [6],16 mm
same,Activity,Coxsackievirus B4 [7],inactive
same,zone of inhibition at 4000 µg/mL,Escherichia coli [8],18 mm
same,Activity,Human alphaherpesvirus 1 [9],50%
O=C1C(=S)N(c2ccc(Br)cc2)C(=O)N1c1ccc2c(c1)Cc1ccccc1-2,Activity,Hepatovirus A [10],inactive
same,zone of inhibition at 1000 µg/mL,Staphylococcus aureus [11],13 mm
same,zone of inhibition at 1000 µg/mL,Aspergillus niger [12],13 mm
same,zone of inhibition at 1000 µg/mL,Bacillus subtilis [13],14 mm
same,zone of inhibition at 1000 µg/mL,Candida albicans [14],13 mm
same,zone of inhibition at 1000 µg/mL,Salmonella typhi [15],12 mm
same,Activity,Coxsackievirus B4 [16],inactive
same,Activity,Human alphaherpesvirus 1 [17],40%
same,zone of inhibition at 1000 µg/mL,Escherichia coli [18],11 mm
CCOc1ccc(N2C(=O)N(c3ccc4c(c3)Cc3ccccc3-4)C(=O)C2=S)cc1,zone of inhibition at 5000 µg/mL,Escherichia coli [19],19 mm
same,Activity,Hepatovirus A [10],50%
same,zone of inhibition at 5000 µg/mL,Salmonella typhi [20],17.5 mm
same,zone of inhibition at 5000 µg/mL,Candida albicans [21],14.5 mm
same,zone of inhibition at 5000 µg/mL,Staphylococcus aureus [22],15.5 mm
same,Activity,Coxsackievirus B4 [16],60%
same,Activity,Human alphaherpesvirus 1 [17],50%
same,zone of inhibition at 5000 µg/mL,Bacillus subtilis [23],17 mm
